In brackets after ≈: the same amount, converted by molar mass.

One experiment deals with Bacillus subtilis. Description: Antibacterial activity against Bacillus subtilis ATCC 6633 after 24 hrs by microbroth double dilution method. The conditions noted are these: ATCC 6633, 24 h. The format is functional. Put shortly: (§1)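 Microbroth double dilution in Mueller Hinton broth; compound stock 10 mg/mL in DMSO serially halved across rows. Wells inoculated with 10 μL culture at 10^6 cells/mL, incubated 37 °C for 24 h. Amikacin row as positive control, DMSO row as negative control. MIC taken as lowest concentration inhibiting bacterial growth.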
A general note: Dilution methods test growth across graded concentrations, often in twofold steps.
What is called MIC is the smallest concentration in the dilution series that meets the test's criterion for growth inhibition. The low end stands for a more susceptible organism, the high end for a less susceptible organism. `NCC[C@H](O)C(=O)N[C@@H]1C[C@H](N)[C@@H](O[C@H]2O[C@H](CN)[C@@H](O)[C@H](O)[C@H]2O)[C@H](O)[C@H]1O[C@H]1O[C@H](CO)[C@@H](O)[C@H](N)[C@H]1O` [AMIKACIN] returned an MIC of 71.7 µM (≈ 42 µg/mL).

Consider `CC1=CCC[C@H]2[C@](C)(CC3=CC(=O)C=C(N[C@@H](Cc4c[nH]c5ccccc45)C(=O)O)C3=O)[C@@H](C)CC[C@]12C`, for which 37.9 µM (≈ 19.5 µg/mL) was the least that counted as inhibitory (MIC).

A further experiment relates to Micrococcus luteus. Description: Antibacterial activity against Micrococcus luteus ATCC 4698 after 24 hrs by microbroth double dilution method. The experiment is classed as functional. The conditions noted are these: ATCC 4698, 24 h. A digest of the protocol: as §1
Compound `NCC[C@H](O)C(=O)N[C@@H]1C[C@H](N)[C@@H](O[C@H]2O[C@H](CN)[C@@H](O)[C@H](O)[C@H]2O)[C@H](O)[C@H]1O[C@H]1O[C@H](CO)[C@@H](O)[C@H](N)[C@H]1O` [AMIKACIN] showed an MIC of 13.7 µM (≈ 7.99 µg/mL).

In the case of `CC1=CCC[C@H]2[C@](C)(CC3=CC(=O)C=C(N[C@@H](Cc4c[nH]c5ccccc45)C(=O)O)C3=O)[C@@H](C)CC[C@]12C`, the MIC was 19.1 µM (≈ 9.81 µg/mL).

The subject of a further experiment is HeLa. The experiment in a line: Cytotoxicity against human HeLa cells assessed as cell survival after 72 hrs by MTT assay. The format is functional, cell-based.
Settings: not given
A digest of the protocol: (§2)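 Cells seeded (HeLa 2000, MDA-MB-453 3000, others 5000 per well), treated 24 h later (K562 after 2 h). Five double-diluted final concentrations, 200–12.5 μM, from 10 mM DMSO stocks, in RPMI-1640 with 10% FBS, pH 7.2, 72 h. MTT 4 h at 37 °C, SDS added, A570 read next day. Survival relative to medium control; IC50 from survival curves; triplicate; cisplatin positive control.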
Background: Formazan colour is commonly taken as a measure of viable cells.
For orientation: IC50 means the concentration that gives 50% inhibition. Take `CC1=CCC[C@H]2[C@](C)(CC3=CC(=O)C=C(N[C@@H](Cc4c[nH]c5ccccc45)C(=O)O)C3=O)[C@@H](C)CC[C@]12C`: the IC50 stood at 16.2 µM.

Another experiment has as its system Clostridium sporogenes. The experiment in a line: Antibacterial activity against Clostridium sporogenes ATCC 19404 after 24 hrs by microbroth double dilution method. The format is functional. The conditions noted are these: ATCC 19404, 24 h. Put shortly: as §1
Regarding `NCC[C@H](O)C(=O)N[C@@H]1C[C@H](N)[C@@H](O[C@H]2O[C@H](CN)[C@@H](O)[C@H](O)[C@H]2O)[C@H](O)[C@H]1O[C@H]1O[C@H](CO)[C@@H](O)[C@H](N)[C@H]1O` [AMIKACIN], the MIC turned out to be 25.6 µM (≈ 15 µg/mL).

For the compound `CC1=CCC[C@H]2[C@](C)(CC3=CC(=O)C=C(N[C@@H](Cc4c[nH]c5ccccc45)C(=O)O)C3=O)[C@@H](C)CC[C@]12C`, it took 37.9 µM (≈ 19.5 µg/mL) to inhibit growth (MIC).

Another experiment concerns Escherichia coli. Description: Antibacterial activity against Escherichia coli ATCC 25922 after 24 hrs by microbroth double dilution method. The format is functional. Conditions: ATCC 25922, 24 h. Put shortly:
as §1
With `NCC[C@H](O)C(=O)N[C@@H]1C[C@H](N)[C@@H](O[C@H]2O[C@H](CN)[C@@H](O)[C@H](O)[C@H]2O)[C@H](O)[C@H]1O[C@H]1O[C@H](CO)[C@@H](O)[C@H](N)[C@H]1O` [AMIKACIN], the minimal inhibitory concentration (MIC) stood at 8.54 µM (≈ 5 µg/mL).

Regarding `CC1=CCC[C@H]2[C@](C)(CC3=CC(=O)C=C(N[C@@H](Cc4c[nH]c5ccccc45)C(=O)O)C3=O)[C@@H](C)CC[C@]12C`, the minimal inhibitory concentration (MIC) was 19.1 µM (≈ 9.81 µg/mL).

For another experiment, the system named is Proteus hauseri. Description: Antibacterial activity against Proteus hauseri ATCC 13315 after 24 hrs by microbroth double dilution method. The experiment is classed as functional. Conditions: ATCC 13315, 24 h. A digest of the protocol: as §1
In the case of `NCC[C@H](O)C(=O)N[C@@H]1C[C@H](N)[C@@H](O[C@H]2O[C@H](CN)[C@@H](O)[C@H](O)[C@H]2O)[C@H](O)[C@H]1O[C@H]1O[C@H](CO)[C@@H](O)[C@H](N)[C@H]1O` [AMIKACIN], the minimal inhibitory concentration (MIC) stood at 11.9 µM (≈ 7 µg/mL).

In turn, `CC1=CCC[C@H]2[C@](C)(CC3=CC(=O)C=C(N[C@@H](Cc4c[nH]c5ccccc45)C(=O)O)C3=O)[C@@H](C)CC[C@]12C` displayed an MIC of 37.9 µM (≈ 19.5 µg/mL).

Another experiment concerns Salmonella enterica. The experiment in a line: Antibacterial activity against Salmonella enterica ATCC 13076 after 24 hrs by microbroth double dilution method. The format is functional. The conditions noted are these: ATCC 13076, 24 h. Put shortly: as §1
Regarding `NCC[C@H](O)C(=O)N[C@@H]1C[C@H](N)[C@@H](O[C@H]2O[C@H](CN)[C@@H](O)[C@H](O)[C@H]2O)[C@H](O)[C@H]1O[C@H]1O[C@H](CO)[C@@H](O)[C@H](N)[C@H]1O` [AMIKACIN], 13.7 µM (≈ 8 µg/mL) was the least that counted as inhibitory (MIC).

Turning to `CC1=CCC[C@H]2[C@](C)(CC3=CC(=O)C=C(N[C@@H](Cc4c[nH]c5ccccc45)C(=O)O)C3=O)[C@@H](C)CC[C@]12C`, the MIC was 19.1 µM (≈ 9.81 µg/mL).

The next experiment relates to MRC5. The experiment in a line: Cytotoxicity against human MRC5 cells assessed as cell survival after 72 hrs by MTT assay. The experiment is classed as cell-based. The conditions noted are these: MRC5, 72 h. Put shortly:
as §2
For the compound `CC1=CCC[C@H]2[C@](C)(CC3=CC(=O)C=C(N[C@@H](Cc4c[nH]c5ccccc45)C(=O)O)C3=O)[C@@H](C)CC[C@]12C`, the 50% inhibitory concentration (IC50) stood at 157 µM.

Another experiment has as its system K562. Description: Cytotoxicity against human K562 cells assessed as cell survival after 72 hrs by MTT assay. The format is functional, cell-based. Conditions: K562, 72 h. A digest of the protocol:
as §2
Take `CC1=CCC[C@H]2[C@](C)(CC3=CC(=O)C=C(N[C@@H](Cc4c[nH]c5ccccc45)C(=O)O)C3=O)[C@@H](C)CC[C@]12C`: the IC50 turned out to be 16.1 µM.

A further experiment relates to A549. The experiment in a line: Cytotoxicity against human A549 cells assessed as cell survival after 72 hrs by MTT assay. Conditions: A549, 72 h. The experiment is classed as functional, cell-based. A digest of the protocol:
as §2
Take `CC1=CCC[C@H]2[C@](C)(CC3=CC(=O)C=C(N[C@@H](Cc4c[nH]c5ccccc45)C(=O)O)C3=O)[C@@H](C)CC[C@]12C`: the half-inhibitory concentration (IC50) worked out at 39.6 µM.

Another experiment deals with Staphylococcus aureus. The experiment in a line: Antibacterial activity against Staphylococcus aureus ATCC 6538 after 24 hrs by microbroth double dilution method. The experiment is classed as functional. Conditions: ATCC 6538, 24 h. A digest of the protocol:
as §1
On to `NCC[C@H](O)C(=O)N[C@@H]1C[C@H](N)[C@@H](O[C@H]2O[C@H](CN)[C@@H](O)[C@H](O)[C@H]2O)[C@H](O)[C@H]1O[C@H]1O[C@H](CO)[C@@H](O)[C@H](N)[C@H]1O` [AMIKACIN], for which the MIC came to 18.8 µM (≈ 11 µg/mL).

Regarding `CC1=CCC[C@H]2[C@](C)(CC3=CC(=O)C=C(N[C@@H](Cc4c[nH]c5ccccc45)C(=O)O)C3=O)[C@@H](C)CC[C@]12C`, the lowest concentration to inhibit growth (MIC) was 19.1 µM (≈ 9.81 µg/mL).

A further experiment has as its system Kocuria rhizophila. Description: Antibacterial activity against Kocuria rhizophila ATCC 9341 after 24 hrs by microbroth double dilution method. The experiment is classed as functional. Conditions: ATCC 9341, 24 h. Put shortly:
as §1
As for `NCC[C@H](O)C(=O)N[C@@H]1C[C@H](N)[C@@H](O[C@H]2O[C@H](CN)[C@@H](O)[C@H](O)[C@H]2O)[C@H](O)[C@H]1O[C@H]1O[C@H](CO)[C@@H](O)[C@H](N)[C@H]1O` [AMIKACIN], the minimum inhibitory concentration (MIC) was determined as 3.42 µM (≈ 2 µg/mL).

Compound `CC1=CCC[C@H]2[C@](C)(CC3=CC(=O)C=C(N[C@@H](Cc4c[nH]c5ccccc45)C(=O)O)C3=O)[C@@H](C)CC[C@]12C` returned an MIC of 305 µM (≈ 157 µg/mL).

Another experiment deals with Aspergillus brasiliensis. Description: Antifungal activity against Aspergillus brasiliensis ATCC 16404 after 24 hrs by microbroth double dilution method. The experiment is classed as functional.
Settings: not given
Compound NYSTATIN came in with an MIC of 1350 µM.

The same experiment, now with this note: ATCC 16404, 24 h.
In the case of `CC1=CCC[C@H]2[C@](C)(CC3=CC(=O)C=C(N[C@@H](Cc4c[nH]c5ccccc45)C(=O)O)C3=O)[C@@H](C)CC[C@]12C`, the lowest concentration to inhibit growth (MIC) was 1220 µM (≈ 626 µg/mL).

The test system of a further experiment is Micrococcus flavus. The experiment in a line: Antibacterial activity against Micrococcus flavus ATCC 10240 after 24 hrs by microbroth double dilution method. The format is functional. Conditions: ATCC 10240, 24 h. Put shortly:
as §1
On to `NCC[C@H](O)C(=O)N[C@@H]1C[C@H](N)[C@@H](O[C@H]2O[C@H](CN)[C@@H](O)[C@H](O)[C@H]2O)[C@H](O)[C@H]1O[C@H]1O[C@H](CO)[C@@H](O)[C@H](N)[C@H]1O` [AMIKACIN], for which the MIC came out at 3.42 µM (≈ 2 µg/mL).

`CC1=CCC[C@H]2[C@](C)(CC3=CC(=O)C=C(N[C@@H](Cc4c[nH]c5ccccc45)C(=O)O)C3=O)[C@@H](C)CC[C@]12C` displayed a minimal inhibitory concentration (MIC) of 37.9 µM (≈ 19.5 µg/mL).

A further experiment deals with Saccharomyces cerevisiae. The experiment in a line: Antifungal activity against Saccharomyces cerevisiae ATCC 9763 after 24 hrs by microbroth double dilution method. The experiment is classed as functional.
Settings: not given
As for NYSTATIN, the MIC amounted to 1350 µM.

The same experiment, now with this note: ATCC 9763, 24 h.
`CC1=CCC[C@H]2[C@](C)(CC3=CC(=O)C=C(N[C@@H](Cc4c[nH]c5ccccc45)C(=O)O)C3=O)[C@@H](C)CC[C@]12C` returned an MIC of under 2.39 µM.

The next experiment deals with Pseudomonas aeruginosa. Description: Antibacterial activity against Pseudomonas aeruginosa ATCC 9027 after 24 hrs by microbroth double dilution method. The experiment is classed as functional. Conditions: ATCC 9027, 24 h. Put shortly:
as §1
Turning to `NCC[C@H](O)C(=O)N[C@@H]1C[C@H](N)[C@@H](O[C@H]2O[C@H](CN)[C@@H](O)[C@H](O)[C@H]2O)[C@H](O)[C@H]1O[C@H]1O[C@H](CO)[C@@H](O)[C@H](N)[C@H]1O` [AMIKACIN], the MIC was 85.4 µM (≈ 50 µg/mL).

For `CC1=CCC[C@H]2[C@](C)(CC3=CC(=O)C=C(N[C@@H](Cc4c[nH]c5ccccc45)C(=O)O)C3=O)[C@@H](C)CC[C@]12C`, the minimum inhibitory concentration (MIC) was determined as 37.9 µM (≈ 19.5 µg/mL).

Tested on in another experiment: not listed separately
Description: Cytotoxicity against human Fem-X cells assessed as cell survival after 72 hrs by MTT assay. The format is functional, cell-based.
Settings: not given
A digest of the protocol:
as §2
Consider `CC1=CCC[C@H]2[C@](C)(CC3=CC(=O)C=C(N[C@@H](Cc4c[nH]c5ccccc45)C(=O)O)C3=O)[C@@H](C)CC[C@]12C`, for which the IC50 stood at 14.8 µM.

In a further experiment the test system is MDA-MB-453. Description: Cytotoxicity against human MDA-MB-453 cells assessed as cell survival after 72 hrs by MTT assay. The experiment is classed as functional, cell-based. Conditions: MDA-MB-453, 72 h. A digest of the protocol: as §2
For `CC1=CCC[C@H]2[C@](C)(CC3=CC(=O)C=C(N[C@@H](Cc4c[nH]c5ccccc45)C(=O)O)C3=O)[C@@H](C)CC[C@]12C`, the IC50 was 22.9 µM.

The subject of a further experiment is Candida albicans. The experiment in a line: Antifungal activity against Candida albicans ATCC 10231 after 24 hrs by microbroth double dilution method. The format is functional.
Settings: not given
For NYSTATIN, 2700 µM was the least that counted as inhibitory (MIC).

Still in this experiment, the particulars now being: ATCC 10231, 24 h.
The compound `CC1=CCC[C@H]2[C@](C)(CC3=CC(=O)C=C(N[C@@H](Cc4c[nH]c5ccccc45)C(=O)O)C3=O)[C@@H](C)CC[C@]12C` yielded a minimal inhibitory concentration (MIC) of 305 µM (≈ 157 µg/mL).

Values taken from ChEMBL document CHEMBL3627646, “Synthesis and biological activity of amino acid derivatives of avarone and its model compound” (Bioorg Med Chem, 2015).
